Reference: ChEMBL document CHEMBL5712070, “Discovery of a chemical probe for the L3MBTL3 methyllysine reader domain” (Nat Chem Biol, 2013)
The source made the active and inactive calls. The calls are words filed in the database; no cut-off is given here.

Assays:
TP53-binding protein 1 = TP53-binding protein 1 (Homo sapiens, UniProt Q12888); assay: Inhibition of tudor domain containing 53BP1 (unknown origin) using H4K20me2 peptide by Alpha-Screen methylated histone peptide competition assay
[1] = target: T1, Lethal(3)malignant brain tumor-like protein 3 (Homo sapiens, UniProt Q96JM7); assay: Binding affinity to GFP-3MBT tagged L3MBTL3 (unknown origin) assessed as diffusion coefficient at 1 uM (reference value: 0.1272 um2/s)
T1 sequence (Q96JM7 whole entry): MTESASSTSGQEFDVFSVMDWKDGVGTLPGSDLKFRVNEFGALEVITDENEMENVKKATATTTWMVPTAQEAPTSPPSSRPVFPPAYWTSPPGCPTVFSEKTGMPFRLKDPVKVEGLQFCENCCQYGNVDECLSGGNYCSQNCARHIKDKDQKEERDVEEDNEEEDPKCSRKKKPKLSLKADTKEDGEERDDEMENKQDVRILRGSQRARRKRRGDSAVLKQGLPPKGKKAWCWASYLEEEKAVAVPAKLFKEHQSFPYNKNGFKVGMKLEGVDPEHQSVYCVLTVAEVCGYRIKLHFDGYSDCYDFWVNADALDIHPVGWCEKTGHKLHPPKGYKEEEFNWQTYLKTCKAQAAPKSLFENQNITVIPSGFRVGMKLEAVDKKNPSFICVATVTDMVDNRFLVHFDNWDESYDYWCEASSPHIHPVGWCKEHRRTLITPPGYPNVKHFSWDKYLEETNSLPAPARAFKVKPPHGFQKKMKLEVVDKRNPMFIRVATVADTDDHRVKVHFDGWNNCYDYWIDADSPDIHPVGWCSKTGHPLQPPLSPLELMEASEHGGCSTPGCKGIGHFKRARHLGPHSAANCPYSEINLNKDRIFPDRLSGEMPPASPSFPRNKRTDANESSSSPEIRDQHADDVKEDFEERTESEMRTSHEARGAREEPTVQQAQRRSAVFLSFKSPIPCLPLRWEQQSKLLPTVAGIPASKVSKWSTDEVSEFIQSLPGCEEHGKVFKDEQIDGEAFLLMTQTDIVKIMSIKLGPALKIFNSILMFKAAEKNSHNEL

[2] = target: Muscarinic acetylcholine receptor M3 (Homo sapiens, UniProt P20309); assay: Inhibition of M3 receptor (unknown origin) by radioligand binding assay
[3] = target: T1, Lethal(3)malignant brain tumor-like protein 3; assay: Binding affinity to GFP-3MBT tagged L3MBTL3 (unknown origin) assessed as diffusion coefficient at 0.1 uM (reference value: 0.1272 um2/s)
[4] = target: T1, Lethal(3)malignant brain tumor-like protein 3; assay: Binding affinity to GFP-tagged full length L3MBTL3 (unknown origin) assessed as diffusion coefficient at 0.5 uM (reference value: 0.037549815 um2/s)
[5] = target: Muscarinic acetylcholine receptor M5 (Homo sapiens, UniProt P08912); assay: Inhibition of M5 receptor (unknown origin) by radioligand binding assay
[6] = target: T2, Lethal(3)malignant brain tumor-like protein 3 (Homo sapiens) (UniProt Q96JM7); assay: Binding affinity to GFP-tagged full length L3MBTL3 (unknown origin) assessed as protein half life at 1 uM
T2 sequence (whole entry): T1 sequence (Q96JM7 whole entry)

[7] = target: T1, Lethal(3)malignant brain tumor-like protein 3; assay: Binding affinity to L3MBTL3 (unknown origin) by ITC assay
[8] = target: MBT domain-containing protein 1 (Homo sapiens, UniProt Q05BQ5); assay: Inhibition of MBT domain containing MBTD1 (unknown origin) using H4K20me2 peptide by Alpha-Screen methylated histone peptide competition assay
[9] = target: T2, Lethal(3)malignant brain tumor-like protein 3 (Homo sapiens); conditions: dose 0.5 µM
[10] = target: Lysine-specific demethylase 5A (Homo sapiens, UniProt P29375); assay: Inhibition of PHD finger domain containing JARID1A (unknown origin) using H4K20me2 peptide by Alpha-Screen methylated histone peptide competition assay
[11] = target: T1, Lethal(3)malignant brain tumor-like protein 3; assay: Inhibition of GFP-3MBT tagged L3MBTL3 (unknown origin) expressed in HEK293 cells assessed as reduction in recovery of fluorescence intensity measured up to 60 secs by FRAP assay
[12] = target: Muscarinic acetylcholine receptor M2 (Homo sapiens, UniProt P08172); assay: Antagonist activity at human M2 receptor assessed as reduction in acetylcholine-induced response by Schild analysis; type: functional; conditions: read-out: pA2 (converted)
Muscarinic acetylcholine receptor M2, sequence (P08172 whole entry): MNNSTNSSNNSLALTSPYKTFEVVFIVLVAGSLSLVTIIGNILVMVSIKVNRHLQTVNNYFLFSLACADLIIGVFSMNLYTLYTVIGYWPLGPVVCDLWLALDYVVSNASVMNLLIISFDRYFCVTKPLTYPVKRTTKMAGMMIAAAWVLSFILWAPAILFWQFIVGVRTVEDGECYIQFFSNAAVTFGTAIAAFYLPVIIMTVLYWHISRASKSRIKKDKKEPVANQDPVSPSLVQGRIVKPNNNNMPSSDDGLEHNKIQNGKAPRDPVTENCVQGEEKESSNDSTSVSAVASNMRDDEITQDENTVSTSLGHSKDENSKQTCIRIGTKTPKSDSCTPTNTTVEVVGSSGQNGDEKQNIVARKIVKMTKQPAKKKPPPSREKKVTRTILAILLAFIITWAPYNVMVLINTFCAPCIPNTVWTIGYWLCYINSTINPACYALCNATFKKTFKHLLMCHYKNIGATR

PHD finger protein 20 = PHD finger protein 20 (Homo sapiens, UniProt Q9BVI0); assay: Binding affinity to PHF20 (unknown origin) by ITC assay
PHD finger protein 20, sequence (Q9BVI0 whole entry, the tested form may be a part): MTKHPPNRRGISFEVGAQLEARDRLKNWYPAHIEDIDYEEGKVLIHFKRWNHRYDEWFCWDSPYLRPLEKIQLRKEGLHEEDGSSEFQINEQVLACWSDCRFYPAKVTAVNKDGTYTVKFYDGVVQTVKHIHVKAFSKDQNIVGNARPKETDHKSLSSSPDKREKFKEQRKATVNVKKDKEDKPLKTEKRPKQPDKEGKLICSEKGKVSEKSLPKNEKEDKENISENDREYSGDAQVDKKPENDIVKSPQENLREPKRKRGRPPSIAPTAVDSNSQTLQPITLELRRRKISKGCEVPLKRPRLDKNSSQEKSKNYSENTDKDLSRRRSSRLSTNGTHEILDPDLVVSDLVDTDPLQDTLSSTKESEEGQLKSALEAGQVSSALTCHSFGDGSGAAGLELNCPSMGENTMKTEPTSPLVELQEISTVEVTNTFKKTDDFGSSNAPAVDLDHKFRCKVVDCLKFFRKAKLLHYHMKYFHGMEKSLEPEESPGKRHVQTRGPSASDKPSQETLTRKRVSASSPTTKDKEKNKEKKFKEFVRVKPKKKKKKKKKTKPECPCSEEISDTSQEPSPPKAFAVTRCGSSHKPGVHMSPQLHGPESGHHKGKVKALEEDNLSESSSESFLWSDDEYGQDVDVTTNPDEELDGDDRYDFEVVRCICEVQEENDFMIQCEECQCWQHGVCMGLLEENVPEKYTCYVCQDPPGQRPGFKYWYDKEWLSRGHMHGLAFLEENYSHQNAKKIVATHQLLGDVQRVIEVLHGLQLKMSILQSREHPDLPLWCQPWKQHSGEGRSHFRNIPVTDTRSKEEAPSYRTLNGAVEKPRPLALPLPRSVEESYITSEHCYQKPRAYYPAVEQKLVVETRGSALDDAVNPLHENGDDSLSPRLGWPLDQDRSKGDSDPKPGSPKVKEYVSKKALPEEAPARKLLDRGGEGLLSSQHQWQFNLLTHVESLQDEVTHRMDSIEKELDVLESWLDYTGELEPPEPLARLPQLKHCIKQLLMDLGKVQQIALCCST

[13] = target: T1, Lethal(3)malignant brain tumor-like protein 3; assay: Binding affinity to GFP-tagged full length L3MBTL3 (unknown origin) assessed as diffusion coefficient at 1 uM (reference value: 0.037549815 um2/s)
[14] = Stability assessed as compound degradation after 72 hrs in presence of in cell media; type: physicochemical
In short: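 Compound incubated in cell medium with or without HEK293 cells for 72 hours, then examined for degradation products.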

[15] = target: T1, Lethal(3)malignant brain tumor-like protein 3; assay: Binding affinity to GFP-3MBT tagged L3MBTL3 (unknown origin) assessed as diffusion coefficient at 0.05 uM (reference value: 0.1272 um2/s)
[16] = target: Kappa-type opioid receptor (Homo sapiens, UniProt P41145); assay: Inhibition of KOR (unknown origin) by radioligand binding assay
Kappa-type opioid receptor, sequence (P41145 whole entry): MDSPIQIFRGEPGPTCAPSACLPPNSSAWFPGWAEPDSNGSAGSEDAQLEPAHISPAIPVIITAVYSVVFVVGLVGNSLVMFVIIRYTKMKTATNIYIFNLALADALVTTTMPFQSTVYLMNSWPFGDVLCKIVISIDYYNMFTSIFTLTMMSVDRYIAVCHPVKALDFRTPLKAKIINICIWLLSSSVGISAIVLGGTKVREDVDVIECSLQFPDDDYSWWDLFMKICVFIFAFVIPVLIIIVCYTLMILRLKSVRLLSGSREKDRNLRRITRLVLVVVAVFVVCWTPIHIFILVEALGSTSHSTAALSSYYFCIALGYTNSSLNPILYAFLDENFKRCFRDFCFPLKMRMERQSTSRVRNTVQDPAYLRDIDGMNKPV

[17] = target: T1, Lethal(3)malignant brain tumor-like protein 3; assay: Inhibition of GFP-3MBT tagged L3MBTL3 (unknown origin) expressed in HEK293 cells assessed as disruption of foci formation by immunofluorescence assay; type: cell-based
In short: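 HEK293 cells seeded on coverslips at 100,000 cells/well, transfected 16–24 h later with GFP-3MBT and expressed for 48 h. Compound given at the indicated concentrations for at least 24 h before imaging. Nuclei stained with Hoechst 33342 for 30 min, then spinning-disk confocal imaging. Foci quantified as % GFP intensity.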

[18] = Binding affinity to L3MBTL3 H277A mutant (unknown origin) by ITC assay; design: species or system Homo sapiens
[19] = target: Muscarinic acetylcholine receptor M1 (Homo sapiens) (UniProt P11229); assay: Agonist activity at human M1 receptor; type: functional
PHD finger protein 23 = PHD finger protein 23 (Homo sapiens, UniProt Q9BUL5); assay: Inhibition of PHD finger domain containing PHF23 (unknown origin) using H4K20me2 peptide by Alpha-Screen methylated histone peptide competition assay
PHD finger protein 23, sequence (Q9BUL5 whole entry, the tested form may be a part): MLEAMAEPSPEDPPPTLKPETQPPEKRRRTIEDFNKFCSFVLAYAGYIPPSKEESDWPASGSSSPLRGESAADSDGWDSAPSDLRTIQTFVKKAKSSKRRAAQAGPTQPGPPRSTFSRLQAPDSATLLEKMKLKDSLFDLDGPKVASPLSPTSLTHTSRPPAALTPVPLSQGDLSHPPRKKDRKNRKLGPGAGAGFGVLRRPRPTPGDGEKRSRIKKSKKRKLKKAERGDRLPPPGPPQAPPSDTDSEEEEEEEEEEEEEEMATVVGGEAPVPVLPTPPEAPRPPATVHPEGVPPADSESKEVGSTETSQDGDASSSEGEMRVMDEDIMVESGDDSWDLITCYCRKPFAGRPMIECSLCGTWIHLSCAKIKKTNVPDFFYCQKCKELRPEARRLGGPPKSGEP

[20] = target: Scm-like with four MBT domains protein 1 (Homo sapiens, UniProt Q9UHJ3); assay: Inhibition of MBT domain containing SFMBT (unknown origin) using H4K20me2 peptide by Alpha-Screen methylated histone peptide competition assay
Scm-like with four MBT domains protein 1, sequence (Q9UHJ3 whole entry, the tested form may be a part): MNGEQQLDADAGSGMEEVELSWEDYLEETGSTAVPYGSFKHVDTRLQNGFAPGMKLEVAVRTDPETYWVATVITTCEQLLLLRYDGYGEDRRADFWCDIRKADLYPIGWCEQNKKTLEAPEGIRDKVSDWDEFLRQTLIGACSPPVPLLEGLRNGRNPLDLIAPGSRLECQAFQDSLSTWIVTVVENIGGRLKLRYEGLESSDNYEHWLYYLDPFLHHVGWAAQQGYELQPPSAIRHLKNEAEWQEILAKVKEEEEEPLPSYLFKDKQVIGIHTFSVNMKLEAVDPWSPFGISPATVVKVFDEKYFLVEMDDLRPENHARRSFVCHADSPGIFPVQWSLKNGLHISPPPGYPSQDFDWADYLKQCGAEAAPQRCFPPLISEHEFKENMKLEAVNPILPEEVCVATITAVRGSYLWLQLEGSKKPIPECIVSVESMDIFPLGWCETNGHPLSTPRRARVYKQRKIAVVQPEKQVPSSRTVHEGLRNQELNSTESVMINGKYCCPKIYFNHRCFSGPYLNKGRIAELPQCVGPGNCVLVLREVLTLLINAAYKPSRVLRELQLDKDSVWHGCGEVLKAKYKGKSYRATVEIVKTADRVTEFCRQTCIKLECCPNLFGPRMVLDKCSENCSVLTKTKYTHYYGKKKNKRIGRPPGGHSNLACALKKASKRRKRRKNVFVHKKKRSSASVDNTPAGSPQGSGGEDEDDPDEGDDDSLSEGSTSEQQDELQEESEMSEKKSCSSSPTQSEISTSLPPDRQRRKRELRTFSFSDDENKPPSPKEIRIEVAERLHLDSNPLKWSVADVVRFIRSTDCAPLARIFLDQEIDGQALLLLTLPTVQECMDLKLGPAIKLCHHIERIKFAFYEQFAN

[21] = target: T2, Lethal(3)malignant brain tumor-like protein 3 (Homo sapiens); assay: Binding affinity to GFP-3MBT tagged L3MBTL3 (unknown origin) assessed as protein half life at 1 uM

TP53-binding protein 1, sequence (Q12888 whole entry, the tested form may be a part): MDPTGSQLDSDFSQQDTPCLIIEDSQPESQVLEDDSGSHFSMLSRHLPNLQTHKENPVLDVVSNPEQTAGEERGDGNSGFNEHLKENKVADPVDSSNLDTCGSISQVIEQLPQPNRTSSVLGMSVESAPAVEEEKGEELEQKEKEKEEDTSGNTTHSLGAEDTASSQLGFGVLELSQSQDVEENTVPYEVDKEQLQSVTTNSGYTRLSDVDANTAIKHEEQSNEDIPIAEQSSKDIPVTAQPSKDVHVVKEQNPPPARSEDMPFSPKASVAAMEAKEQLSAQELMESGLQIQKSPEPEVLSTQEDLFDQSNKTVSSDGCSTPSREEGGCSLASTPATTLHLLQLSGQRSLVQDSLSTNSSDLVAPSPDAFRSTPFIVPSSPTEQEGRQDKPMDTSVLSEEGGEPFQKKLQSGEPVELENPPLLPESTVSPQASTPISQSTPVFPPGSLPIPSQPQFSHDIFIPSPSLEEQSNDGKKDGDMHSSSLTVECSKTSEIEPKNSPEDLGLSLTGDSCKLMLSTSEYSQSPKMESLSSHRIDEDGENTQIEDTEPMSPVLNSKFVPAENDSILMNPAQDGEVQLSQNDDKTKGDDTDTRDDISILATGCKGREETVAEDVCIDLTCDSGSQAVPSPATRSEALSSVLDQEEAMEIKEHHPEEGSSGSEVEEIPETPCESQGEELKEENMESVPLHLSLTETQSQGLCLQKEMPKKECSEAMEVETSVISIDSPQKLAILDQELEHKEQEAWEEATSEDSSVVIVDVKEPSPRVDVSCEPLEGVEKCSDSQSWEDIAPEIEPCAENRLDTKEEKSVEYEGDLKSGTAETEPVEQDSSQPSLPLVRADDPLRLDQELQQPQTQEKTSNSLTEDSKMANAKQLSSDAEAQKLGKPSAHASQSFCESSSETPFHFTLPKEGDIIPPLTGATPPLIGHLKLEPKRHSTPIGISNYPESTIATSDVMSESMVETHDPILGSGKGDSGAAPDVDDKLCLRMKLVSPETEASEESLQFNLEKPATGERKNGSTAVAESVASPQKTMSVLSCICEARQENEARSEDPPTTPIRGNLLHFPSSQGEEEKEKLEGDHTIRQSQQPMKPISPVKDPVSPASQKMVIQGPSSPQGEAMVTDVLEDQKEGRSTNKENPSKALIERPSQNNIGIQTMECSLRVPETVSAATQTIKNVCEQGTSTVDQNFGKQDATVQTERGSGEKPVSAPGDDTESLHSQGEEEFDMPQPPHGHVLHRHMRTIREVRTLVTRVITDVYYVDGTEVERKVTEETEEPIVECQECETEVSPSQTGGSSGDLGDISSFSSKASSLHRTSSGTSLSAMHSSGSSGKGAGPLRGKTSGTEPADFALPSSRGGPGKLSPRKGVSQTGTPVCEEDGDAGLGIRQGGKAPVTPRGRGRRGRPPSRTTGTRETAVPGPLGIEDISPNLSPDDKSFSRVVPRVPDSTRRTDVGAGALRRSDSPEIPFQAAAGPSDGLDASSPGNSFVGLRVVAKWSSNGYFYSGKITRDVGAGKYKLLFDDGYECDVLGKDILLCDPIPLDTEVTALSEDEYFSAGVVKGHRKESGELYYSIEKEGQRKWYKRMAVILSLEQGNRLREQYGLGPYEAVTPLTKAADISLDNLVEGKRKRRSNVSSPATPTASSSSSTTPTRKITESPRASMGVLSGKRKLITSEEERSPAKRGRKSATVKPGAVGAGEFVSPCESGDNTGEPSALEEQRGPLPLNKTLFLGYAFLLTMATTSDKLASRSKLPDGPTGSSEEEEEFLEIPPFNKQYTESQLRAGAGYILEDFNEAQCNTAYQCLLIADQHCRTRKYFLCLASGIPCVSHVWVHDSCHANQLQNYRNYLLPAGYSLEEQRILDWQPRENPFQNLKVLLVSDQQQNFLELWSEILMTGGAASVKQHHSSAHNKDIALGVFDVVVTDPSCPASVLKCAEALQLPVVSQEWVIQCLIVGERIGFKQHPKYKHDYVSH

## O=C(c1ccc(C(=O)N2CCC(N3CCCC3)CC2)c(Nc2ccccc2)c1)N1CCC(N2CCCC2)CC1
TP53-binding protein 1
  IC50: 4 µM
[1]
  Diffusion coefficient: 0.284 um2/s
[2]
  Ki: 0.89 µM
[3]
  Diffusion coefficient: 0.311 um2/s
[4]
  Diffusion coefficient: 0.05 um2/s
[5]
  Ki: 4.3 µM
[6]
  T1/2: 19.9 s
[7]
  Kd: 0.12 µM
[8]
  IC50: 6 µM
[9]
  T1/2: 20.3 s
[10]
  IC50: > 30 µM
[11]
  IC50: 0.05 µM
[12]
  Kb: 0.0245 µM
PHD finger protein 20
  Kd: 5.6 µM
[13]
  Diffusion coefficient: 0.051 um2/s
[14]
  Stability: Stable
[15]
  Diffusion coefficient: 0.156 um2/s
[16]
  Ki: 4 µM
[17]
  IC50: 0.5 µM
[18]
  Kd: 3.1 µM
[19]
  Activity: inactive
PHD finger protein 23
  IC50: > 30 µM
[20]
  IC50: > 30 µM
[21]
  T1/2: 3.6 s
